Active and inactive are the calls of the source. The rule behind the calls is not given here.
Assays:
T47D [1] = assay: Inhibition of PR-A gene expression in human T47D cells at 25 nM by syber green assay; type: functional
In short: (§1)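 T47D cells plated at 80,000/well without antibiotics two days before Oligofectamine transfection with agRNA duplex (25 or 100 nM final); medium changed at 24 h, harvest day 5 unless stated otherwise. TRIzol total RNA; PR mRNA by real-time PCR with SYBR Green: 50 °C 2 min, 95 °C 10 min, 40 cycles 95 °C 15 s/60 °C 1 min.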

T47D [2] = assay: Inhibition of PR-B gene expression in human T47D cells at 25 nM by syber green assay; type: functional; in short: as §1
T47D [3] = assay: Inhibition of PR-A gene expression in human T47D cells at 25 nM by syber green assay in presence of 10 nM estradiol; type: functional, cell-based
T47D [4] = assay: Inhibition of PR-B gene expression in human T47D cells at 25 nM by syber green assay in presence of 10 nM estradiol; type: functional, cell-based
T47D [5] = assay: Inhibition of PR-A mRNA gene expression in human T47D cells at 100 nM by syber green assay; type: functional; in short: as §1
T47D [6] = assay: Inhibition of PR-B mRNA gene expression in human T47D cells at 100 nM by syber green assay; type: functional
In short: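 T47D cells in RPMI-1640 with 10% FBS, NEAA, insulin, 37 °C, 5% CO2. Plated two days before transfection without antibiotics. Oligofectamine-mediated duplex RNA transfection at 100 nM final, medium changed at 24 h, harvest five days post-transfection. Total RNA extracted with TRIzol. hPR mRNA quantified by SYBR Green qPCR: 50 °C 2 min, 95 °C 10 min, then 40 cycles of 95 °C 15 s / 60 °C 1 min.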

| Structure (SMILES) | inhibition at 0.025 µM (T47D [1]) [%] | inhibition at 0.025 µM (T47D [2]) [%] | inhibition (T47D [3]) | inhibition (T47D [4]) | inhibition at 0.1 µM (T47D [5]) [%] | inhibition at 0.1 µM (T47D [6]) [%] |
| --- | --- | --- | --- | --- | --- | --- |
| Cc1cn(CC(=O)N(CCNC(=O)CN(CCNC(=O)CN(CCNC(=O)CN(CCNC(=O)CN(CCNC(=O)CN(CCNC(=O)CN(CCNC(=O)CN(CCNC(=O)CN(CCNC(=O)CN(CCNC(=O)CN(CCNC(=O)CN(CCNC(=O)CN(CCNC(=O)CN(CCNC(=O)CN(CCNC(=O)CN(CCNC(=O)CN(CCNC(=O)CN(CCNC(=O)CN(CCNC(=O)CN(CCNC(=O)CN)C(=O)Cn2ccc(N)nc2=O)C(=O)Cn2cnc3c(=O)[nH]c(N)nc32)C(=O)Cn2ccc(=O)[nH]c2=O)C(=O)Cn2ccc(=O)[nH]c2=O)C(=O)Cn2cnc3c(=O)[nH]c(N)nc32)C(=O)Cn2ccc(=O)[nH]c2=O)C(=O)Cn2ccc(=O)[nH]c2=O)C(=O)Cn2cnc3c(N)ncnc32)C(=O)Cn2cnc3c(=O)[nH]c(N)nc32)C(=O)Cn2cnc3c(N)ncnc32)C(=O)Cn2cnc3c(N)ncnc32)C(=O)Cn2cnc3c(N)ncnc32)C(=O)Cn2cnc3c(=O)[nH]c(N)nc32)C(=O)Cn2ccc(N)nc2=O)C(=O)Cn2ccc(=O)[nH]c2=O)C(=O)Cn2cnc3c(=O)[nH]c(N)nc32)C(=O)Cn2ccc(=O)[nH]c2=O)C(=O)Cn2ccc(N)nc2=O)C(=O)Cn2ccc(=O)[nH]c2=O)CC(=O)NCCN(CC(=O)NCC(=O)O)C(=O)Cn2cc(C)c(=O)[nH]c2=O)c(=O)[nH]c1=O | < 20 | < 20 | Active | Active | 29 | 26 |
| Cc1cn(CC(=O)N(CCNC(=O)CN(CCNC(=O)CN(CCNC(=O)CN(CCNC(=O)CN(CCNC(=O)CN(CCNC(=O)CN(CCNC(=O)CN(CCNC(=O)CN(CCNC(=O)CN(CCNC(=O)CN(CCNC(=O)CN(CCNC(=O)CN(CCNC(=O)CN(CCNC(=O)CN(CCNC(=O)CN(CCNC(=O)CN(CCNC(=O)CN(CCNC(=O)CN(CCNC(=O)CN(CCNC(=O)CN(CCNC(=O)CN)C(=O)Cn2ccc(N)nc2=O)C(=O)Cn2ccc(=O)[nH]c2=O)C(=O)Cn2cnc3c(=O)[nH]c(N)nc32)C(=O)Cn2cnc3c(=O)[nH]c(N)nc32)C(=O)Cn2ccc(N)nc2=O)C(=O)Cn2ccc(N)nc2=O)C(=O)Cn2cnc3c(N)ncnc32)C(=O)Cn2cnc3c(=O)[nH]c(N)nc32)C(=O)Cn2ccc(=O)[nH]c2=O)C(=O)Cn2ccc(N)nc2=O)C(=O)Cn2ccc(N)nc2=O)C(=O)Cn2cnc3c(N)ncnc32)C(=O)Cn2ccc(N)nc2=O)C(=O)Cn2cnc3c(N)ncnc32)C(=O)Cn2cnc3c(=O)[nH]c(N)nc32)C(=O)Cn2ccc(N)nc2=O)C(=O)Cn2ccc(=O)[nH]c2=O)C(=O)Cn2cnc3c(=O)[nH]c(N)nc32)C(=O)Cn2ccc(=O)[nH]c2=O)C(=O)Cn2cc(C)c(=O)[nH]c2=O)CC(=O)O)c(=O)[nH]c1=O | < 20 | < 20 | Active | Active | 26 | 71 |
| Cc1cn(CC(=O)N(CCNC(=O)CN(CCNC(=O)CN(CCNC(=O)CN(CCNC(=O)CN(CCNC(=O)CN(CCNC(=O)CN(CCNC(=O)CN(CCNC(=O)CN(CCNC(=O)CN(CCNC(=O)CN(CCNC(=O)CN(CCNC(=O)CN(CCNC(=O)CN(CCNC(=O)CN(CCNC(=O)CN(CCNC(=O)CN(CCNC(=O)CN(CCNC(=O)CN(CCNC(=O)CN(CCNC(=O)CN)C(=O)Cn2ccc(N)nc2=O)C(=O)Cn2ccc(=O)[nH]c2=O)C(=O)Cn2cnc3c(=O)[nH]c(N)nc32)C(=O)Cn2ccc(=O)[nH]c2=O)C(=O)Cn2ccc(N)nc2=O)C(=O)Cn2ccc(=O)[nH]c2=O)C(=O)Cn2cnc3c(=O)[nH]c(N)nc32)C(=O)Cn2cnc3c(=O)[nH]c(N)nc32)C(=O)Cn2ccc(N)nc2=O)C(=O)Cn2ccc(N)nc2=O)C(=O)Cn2cnc3c(N)ncnc32)C(=O)Cn2cnc3c(=O)[nH]c(N)nc32)C(=O)Cn2ccc(=O)[nH]c2=O)C(=O)Cn2ccc(N)nc2=O)C(=O)Cn2ccc(N)nc2=O)C(=O)Cn2cnc3c(N)ncnc32)C(=O)Cn2ccc(N)nc2=O)C(=O)Cn2cnc3c(N)ncnc32)C(=O)Cn2cnc3c(=O)[nH]c(N)nc32)CC(=O)NCCN(CC(=O)NCC(=O)O)C(=O)Cn2cc(C)c(=O)[nH]c2=O)c(=O)[nH]c1=O | 50 | 55 | Active | Active | 99 | 100 |
| Cc1cn(CC(=O)N(CCNC(=O)CN(CCNC(=O)CN(CCNC(=O)CN(CCNC(=O)CN(CCNC(=O)CN(CCNC(=O)CN(CCNC(=O)CN(CCNC(=O)CN(CCNC(=O)CN(CCNC(=O)CN(CCNC(=O)CN(CCNC(=O)CN(CCNC(=O)CN(CCNC(=O)CN(CCNC(=O)CN(CCNC(=O)CN(CCNC(=O)CN(CCNC(=O)CN(CCNC(=O)CN(CCNC(=O)CN)C(=O)Cn2cnc3c(N)ncnc32)C(=O)Cn2cnc3c(=O)[nH]c(N)nc32)C(=O)Cn2cnc3c(=O)[nH]c(N)nc32)C(=O)Cn2cnc3c(N)ncnc32)C(=O)Cn2cnc3c(=O)[nH]c(N)nc32)C(=O)Cn2cnc3c(=O)[nH]c(N)nc32)C(=O)Cn2ccc(N)nc2=O)C(=O)Cn2cnc3c(=O)[nH]c(N)nc32)C(=O)Cn2ccc(=O)[nH]c2=O)C(=O)Cn2ccc(=O)[nH]c2=O)C(=O)Cn2cnc3c(=O)[nH]c(N)nc32)C(=O)Cn2ccc(=O)[nH]c2=O)C(=O)Cn2ccc(=O)[nH]c2=O)C(=O)Cn2cnc3c(N)ncnc32)C(=O)Cn2cnc3c(=O)[nH]c(N)nc32)C(=O)Cn2cnc3c(N)ncnc32)C(=O)Cn2cnc3c(N)ncnc32)C(=O)Cn2cnc3c(N)ncnc32)C(=O)Cn2cnc3c(=O)[nH]c(N)nc32)CC(=O)NCCN(CC(=O)NCC(=O)O)C(=O)Cn2cc(C)c(=O)[nH]c2=O)c(=O)[nH]c1=O | < 20 | 34 | Active | Active | 52 | 68 |
| Cc1cn(CC(=O)N(CCNC(=O)CN(CCNC(=O)CN(CCNC(=O)CN(CCNC(=O)CN(CCNC(=O)CN(CCNC(=O)CN(CCNC(=O)CN(CCNC(=O)CN(CCNC(=O)CN(CCNC(=O)CN(CCNC(=O)CN(CCNC(=O)CN(CCNC(=O)CN(CCNC(=O)CN(CCNC(=O)CN(CCNC(=O)CN(CCNC(=O)CN(CCNC(=O)CN(CCNC(=O)CN(CCNC(=O)CN)C(=O)Cn2cnc3c(N)ncnc32)C(=O)Cn2cnc3c(=O)[nH]c(N)nc32)C(=O)Cn2cnc3c(N)ncnc32)C(=O)Cn2cnc3c(=O)[nH]c(N)nc32)C(=O)Cn2cnc3c(=O)[nH]c(N)nc32)C(=O)Cn2cnc3c(N)ncnc32)C(=O)Cn2cnc3c(=O)[nH]c(N)nc32)C(=O)Cn2cnc3c(=O)[nH]c(N)nc32)C(=O)Cn2cnc3c(N)ncnc32)C(=O)Cn2cnc3c(=O)[nH]c(N)nc32)C(=O)Cn2cnc3c(=O)[nH]c(N)nc32)C(=O)Cn2ccc(N)nc2=O)C(=O)Cn2cnc3c(=O)[nH]c(N)nc32)C(=O)Cn2ccc(=O)[nH]c2=O)C(=O)Cn2ccc(=O)[nH]c2=O)C(=O)Cn2cnc3c(=O)[nH]c(N)nc32)C(=O)Cn2ccc(=O)[nH]c2=O)C(=O)Cn2ccc(=O)[nH]c2=O)C(=O)Cn2cnc3c(N)ncnc32)CC(=O)NCCN(CC(=O)NCC(=O)O)C(=O)Cn2cc(C)c(=O)[nH]c2=O)c(=O)[nH]c1=O | < 20 | < 20 | Active | Active | < 20 | < 20 |
| Cc1cn(CC(=O)N(CCNC(=O)CN(CCNC(=O)CN(CCNC(=O)CN(CCNC(=O)CN(CCNC(=O)CN(CCNC(=O)CN(CCNC(=O)CN(CCNC(=O)CN(CCNC(=O)CN(CCNC(=O)CN(CCNC(=O)CN(CCNC(=O)CN(CCNC(=O)CN(CCNC(=O)CN(CCNC(=O)CN(CCNC(=O)CN(CCNC(=O)CN(CCNC(=O)CN(CCNC(=O)CN(CCNC(=O)CN)C(=O)Cn2cnc3c(=O)[nH]c(N)nc32)C(=O)Cn2ccc(N)nc2=O)C(=O)Cn2ccc(=O)[nH]c2=O)C(=O)Cn2cnc3c(=O)[nH]c(N)nc32)C(=O)Cn2ccc(N)nc2=O)C(=O)Cn2ccc(N)nc2=O)C(=O)Cn2ccc(=O)[nH]c2=O)C(=O)Cn2cnc3c(=O)[nH]c(N)nc32)C(=O)Cn2cnc3c(=O)[nH]c(N)nc32)C(=O)Cn2ccc(N)nc2=O)C(=O)Cn2ccc(N)nc2=O)C(=O)Cn2cnc3c(N)ncnc32)C(=O)Cn2cnc3c(=O)[nH]c(N)nc32)C(=O)Cn2ccc(=O)[nH]c2=O)C(=O)Cn2ccc(N)nc2=O)C(=O)Cn2ccc(N)nc2=O)C(=O)Cn2cnc3c(N)ncnc32)C(=O)Cn2ccc(N)nc2=O)C(=O)Cn2cnc3c(N)ncnc32)CC(=O)NCCN(CC(=O)NCC(=O)O)C(=O)Cn2cc(C)c(=O)[nH]c2=O)c(=O)[nH]c1=O | < 20 | < 20 | Active | Active | < 20 | 28 |
